This passage reports Activity, Ratio and EC50 results from ChEMBL document CHEMBL4428110, “Synthesis and bioactivity of novel isoxazole chalcone derivatives on tyrosinase and melanin synthesis in murine B16 cells for the treatment of vitiligo” (Bioorg Med Chem, 2016).

In data set [1] the target is T1, Tyrosinase (Mus musculus) (UniProt P11344).
T1 sequence (whole entry): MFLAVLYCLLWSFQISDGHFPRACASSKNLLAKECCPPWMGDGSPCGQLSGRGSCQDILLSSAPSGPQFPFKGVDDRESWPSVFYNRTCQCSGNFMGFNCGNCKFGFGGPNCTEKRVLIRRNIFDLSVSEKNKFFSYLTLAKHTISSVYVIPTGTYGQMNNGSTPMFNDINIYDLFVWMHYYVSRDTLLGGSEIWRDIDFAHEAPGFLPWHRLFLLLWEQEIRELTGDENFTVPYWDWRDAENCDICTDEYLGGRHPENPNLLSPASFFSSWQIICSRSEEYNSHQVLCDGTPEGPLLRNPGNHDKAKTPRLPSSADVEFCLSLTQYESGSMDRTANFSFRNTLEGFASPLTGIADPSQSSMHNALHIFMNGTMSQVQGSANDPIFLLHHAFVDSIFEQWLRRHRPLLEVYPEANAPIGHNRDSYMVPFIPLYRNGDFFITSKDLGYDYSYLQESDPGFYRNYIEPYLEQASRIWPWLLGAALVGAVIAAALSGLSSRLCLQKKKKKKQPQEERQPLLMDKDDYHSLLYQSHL
In words: Activation of tyrosinase in mouse B16F10 cells assessed as melanin production at 50 uM after 48 hrs by spectrophotometric analysis relative to control. It is filed as cell-based. In short, it runs like this: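 B16F10 cells grown in DMEM with 10% heat-inactivated FBS and penicillin/streptomycin at 37 °C, 5% CO2. Seeded at 5×10⁵ cells/well in 6-well plates for 24 h, then exposed to 50 μM compound for 48 h. After a cold PBS wash, cells were lysed in RIPA buffer 40 min on ice and dissolved in 1 M NaOH 2 h at 60 °C. Melanin was read at 405 nm and normalized; three separate experiments.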

For data set [2], the target named is T1, Tyrosinase (Mus musculus). The data set can be described thus: Potency index, ratio of compound activity to 8-MOP activity for tyrosinase activation in mouse B16F10 cells assessed as melanin production. Format: cell-based.
A further data set concerns B16-F10. The data set can be described thus: Cytotoxicity against mouse B16F10 cells assessed as reduction in cell viability at 50 uM after 24 hrs by CCK-8 assay. It is filed as cell-based. The settings on record: b16-f10, 24 h. In a few lines:
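Viability: B16F10 cells (DMEM, 10% FBS, 37 °C, 5% CO2) plated at 5×10³ cells/well in 96-well plates, left 12 h, then given fresh medium with 50 μM compound for 24 h. After a cold PBS wash, CCK-8 added for 2 h at 37 °C and absorbance read at 450 nm. Proliferation expressed relative to untreated control; mean ± SD of three experiments.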

The target of another data set is T2, Tyrosinase (Agaricus bisporus, UniProt O42713).
T2 sequence (O42713 whole entry): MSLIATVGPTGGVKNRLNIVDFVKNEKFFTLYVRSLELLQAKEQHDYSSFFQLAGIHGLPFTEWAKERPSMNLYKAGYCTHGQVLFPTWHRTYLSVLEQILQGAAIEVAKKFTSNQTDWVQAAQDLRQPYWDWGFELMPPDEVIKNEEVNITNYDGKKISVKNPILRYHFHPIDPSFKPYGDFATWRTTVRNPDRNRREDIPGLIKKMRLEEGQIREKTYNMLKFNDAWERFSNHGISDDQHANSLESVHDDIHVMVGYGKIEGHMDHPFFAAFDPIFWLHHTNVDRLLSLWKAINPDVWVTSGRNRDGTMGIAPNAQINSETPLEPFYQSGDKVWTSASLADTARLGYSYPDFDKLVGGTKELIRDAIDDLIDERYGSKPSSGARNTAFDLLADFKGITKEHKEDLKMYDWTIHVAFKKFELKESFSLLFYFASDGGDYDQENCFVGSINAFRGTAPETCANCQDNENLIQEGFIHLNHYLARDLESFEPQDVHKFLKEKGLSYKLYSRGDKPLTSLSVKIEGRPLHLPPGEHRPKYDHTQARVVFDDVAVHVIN
In words: Activation of mushroom tyrosinase using L-tyrosine as substrate preincubated for 5 mins followed by substrate addition measured after 30 mins by ELISA. In short, it runs like this:
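Mushroom tyrosinase activation: test compounds (0.5–300 μM) in DMSO preincubated with enzyme 5 min at 25–30 °C, then L-tyrosine (2 mM, 0.1 mL) added and incubated a further 30 min; absorbance read at 490 nm. Rate of activation = [(C−D)−(A−B)]/(A−B)×100, A being the enzyme-only system. EC50 reported as mean ± SD of three independent experiments.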
(In general: An ELISA detects its analyte on a solid surface through an enzyme-linked reagent.)

Molecules are shown by their SMILES. Active and inactive are the calls of the source. The rule behind the calls is not given here.

As for `O=C(/C=C/c1ccccc1)c1ccc(OCc2cc(-c3ccc(F)c(F)c3)no2)cc1`, the values for the Activity (in data set [1]; with B16-F10) were 463% and “Non-Toxic”, respectively. Moreover, the Ratio in data set [2] was 3. A half-maximal response at Tyrosinase (EC50) required 1.3 µM. Regarding `O=C(/C=C/c1ccccc1)c1ccc(CCc2cn(Cc3ccc(F)cc3)nn2)cc1`, a half-maximal effect at Tyrosinase (EC50) was put at 14.6 µM. Regarding `O=C(/C=C/c1ccccc1)c1ccc(CCc2cn(Cc3cccc(Cl)c3)nn2)cc1`, the EC50 (as a rule, the concentration that produces a half-maximal response) on Tyrosinase came to 11.9 µM. In the case of `COc1cccc(Cn2cc(CCc3ccc(C(=O)/C=C/c4ccccc4)cc3)nn2)c1`, the response on Tyrosinase was half-maximal at 37.4 µM (EC50). Regarding `O=C(/C=C/c1ccccc1)c1ccc(OCc2cc(-c3ccc4c(c3)OCCO4)no2)cc1`, the Activity is 438% in data set [1] and “Non-Toxic” in the data set with B16-F10. Further, the Ratio in data set [2] came out at 4. The EC50 at Tyrosinase was > 100 µM.

As to `O=C(/C=C/c1ccccc1)c1ccc(CCc2cn(Cc3ccc(Cl)c(Cl)c3)nn2)cc1`, the EC50 at Tyrosinase was found to be 1.71 µM. For the compound `O=C(/C=C/c1ccccc1)c1ccc(OCc2cc(-c3ccc(Cl)cc3)no2)cc1`, the Activity entry in the data set with B16-F10 is “Non-Toxic”. The EC50 on Tyrosinase came out at 8.1 µM. With `CN(C)c1ccc(-c2cc(COc3ccc(C(=O)/C=C/c4ccccc4)cc3)on2)cc1`, the Activity entry in the data set with B16-F10 is reported as “Non-Toxic”. For the same compound, the EC50 on Tyrosinase was determined as 28.9 µM.

Regarding `Nc1nc2ccc(C(=O)/C=C/c3ccc(Cl)cc3)cc2s1`, the EC50 on Tyrosinase came out at 30.6 µM.

As for `Cc1ccc(S(=O)(=O)Nc2ccc(C(=O)/C=C/c3ccc(Cl)cc3)cc2)cc1`, a half-maximal effect at Tyrosinase (EC50) was put at 25.8 µM. Regarding `O=C(/C=C/c1ccccc1)c1ccc(OCc2cc(-c3cccc(OC(F)(F)F)c3)no2)cc1`, the result in data set [1] was Active. The Activity result in the data set with B16-F10 is recorded as “Non-Toxic”. In addition, the EC50 on Tyrosinase turned out to be 25.5 µM.

Take `COc1ccccc1-c1cc(COc2ccc(C(=O)/C=C/c3ccccc3)cc2)on1`: the Activity entry with B16-F10 is “Non-Toxic”. At Tyrosinase, this compound gave an EC50 of 65.3 µM. In the case of `COc1ccc(-c2cc(COc3ccc(C(=O)/C=C/c4ccccc4)cc3)on2)cc1`, the Activity entry in the data set on B16-F10 was “Non-Toxic”. On Tyrosinase, it took 47.2 µM to reach a half-maximal effect (EC50). `O=C(/C=C/c1ccccc1)c1ccc(CCc2cn(Cc3ccc(Cl)cc3)nn2)cc1` had an EC50 on Tyrosinase of 23.9 µM. Turning to `COc1c2occc2cc2ccc(=O)oc12` [METHOXSALEN], the Activity in data set [1] turned out to be 115%. Besides, at Tyrosinase, a half-maximal response (EC50) required 14.8 µM. Turning to `O=C(/C=C/c1ccccc1)c1ccc(CCc2cn(Cc3cccc(F)c3)nn2)cc1`, the EC50 at Tyrosinase worked out at 5.6 µM. Consider `O=C(/C=C/c1ccccc1)c1ccc(OCc2cc(-c3cccs3)no2)cc1`, for which the Activity result with B16-F10 is given as “Non-Toxic”. Also, on Tyrosinase, a half-maximal effect (EC50) was put at 56.2 µM. In the case of `O=C(/C=C/c1ccccc1)c1ccc(OCc2cc(-c3cc(Cl)cc(Cl)c3)no2)cc1`, the Activity in data set [1] is 57%; with B16-F10, “Non-Toxic”. The EC50 at Tyrosinase amounted to 12.7 µM.

`O=C(/C=C/c1ccccc1)c1ccc(OCc2cc(-c3ccc([N+](=O)[O-])cc3)no2)cc1`: the Activity result in the data set on B16-F10 is “Non-Toxic”. On Tyrosinase, the EC50 was > 100 µM.

`O=C(/C=C/c1ccccc1)c1ccc(OCc2cc(-c3ccc(Cl)c(F)c3)no2)cc1`: in data set [1], the outcome was Active. The Activity entry with B16-F10 was “Non-Toxic”. This compound also displayed an EC50 at Tyrosinase of 3 µM.

As for `O=C(/C=C/c1ccccc1)c1ccc(OCc2cc(-c3cccc(F)c3)no2)cc1`, the figures for the Activity (in data set [1]; in the data set on B16-F10) were 330% and “Non-Toxic”, respectively. Moreover, the Ratio in data set [2] came to 4. Moreover, on Tyrosinase, the EC50 amounted to 21.3 µM.

Turning to `O=C(/C=C/c1ccccc1)c1ccc(OCc2cc(-c3ccc(Cl)c(Cl)c3)no2)cc1`, in data set [1], the result was Active. In the data set on B16-F10, the Activity result is given as “Non-Toxic”. On Tyrosinase, this compound came in with an EC50 of 2.5 µM. Turning to `Cc1ccc(-c2cc(COc3ccc(C(=O)/C=C/c4ccccc4)cc3)on2)o1`, the Activity result in the data set on B16-F10 is recorded as “Non-Toxic”. In addition, the EC50 on Tyrosinase turned out to be 35.6 µM.

Turning to `O=C(/C=C/c1ccccc1)c1ccc(OCc2cc(-c3ccccc3)no2)cc1`, in the data set with B16-F10, the Activity entry is reported as “Non-Toxic”. At Tyrosinase, this compound displayed an EC50 of 78.1 µM.

For `O=C(/C=C/c1ccccc1)c1ccc(OCc2cc(-c3ccc(F)cc3)no2)cc1`, the Activity entry in the data set on B16-F10 is reported as “Non-Toxic”. Further, the EC50 on Tyrosinase stood at 6.4 µM. In turn, `Cc1ccc(/C=C/C(=O)c2ccc3nc(NC(=O)c4ccccc4)sc3c2)cc1` showed an EC50 at Tyrosinase of 17.1 µM.

`O=C(/C=C/c1ccccc1)c1ccc(OCc2cc(-c3cccc(Cl)c3)no2)cc1`: the Activity result in the data set on B16-F10 is listed as “Non-Toxic”. Besides, the EC50 on Tyrosinase was 23.8 µM. `O=C(/C=C/c1ccc(Cl)cc1)c1ccc2nc(NC(=O)c3ccccc3)sc2c1` showed an EC50 at Tyrosinase of 9.6 µM. The compound `O=C(/C=C/c1ccc(Cl)cc1)c1ccc(NC(=O)c2ccccc2)cc1` came in with a concentration for a half-maximal effect (EC50) at Tyrosinase of 21.1 µM. For the compound `O=C(/C=C/c1ccccc1)c1ccc(OCc2cc(-c3ccc(I)o3)no2)cc1`, in the data set on B16-F10, the Activity result was “Non-Toxic”. The EC50 on Tyrosinase worked out at 11.4 µM.
